In assay [1] the test system is Echinochloa crus-galli. The assay can be described thus: Herbicidal activity against Echinochloa crus-galli (barnyard grass) assessed as growth inhibition at 150 g ai/ha applied as post-emergence treatment under green house conditions measured 15 days post compound treatment. The class given is functional. As to conditions: 360 h, read-out: GI. In short, it runs like this:
(§1)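 Monocot weeds grown in pots in a greenhouse and sprayed post-emergence at the one-leaf stage. Clay soil: pH 6.5, 1.6% organic matter, 37.3% clay, CEC 12.1 cmol/kg. Formulation: 100 g/L emulsified concentrate (DMF, TW-80) diluted with water to 150 g ai/ha. Untreated and DMF controls included. Growth inhibition scored visually after 15 days: ++ >80%, + 50-80%, − <50%.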

Assay [2] deals with Brassica juncea. The assay can be described thus: Herbicidal activity against Brassica juncea assessed as growth inhibition at 150 g ai/ha applied as pre-emergence treatment 24 hr after weeds seeds sowing under green house conditions measured 15 days post compound treatment. The class given is functional. Particulars: read-out: GI. In short, it runs like this:
(§2)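 Pre-emergence spray applied 24 h after sowing weeds in pots in a greenhouse. Clay soil: pH 6.5, 1.6% organic matter, 37.3% clay, CEC 12.1 cmol/kg. Formulation: 100 g/L emulsified concentrate (DMF solvent, TW-80 emulsifier) diluted with water to 150 g ai/ha. Untreated and DMF-treated controls. Growth inhibition judged visually at 15 days: ++ >80%, + 50-80%, − <50%.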

Assay [3] has as its system Chenopodium album. The assay can be described thus: Herbicidal activity against Chenopodium album assessed as growth inhibition at 150 g ai/ha applied as pre-emergence treatment 24 hr after weeds seeds sowing under green house conditions measured 15 days post compound treatment. It is filed as functional. Particulars: read-out: GI. In short, it runs like this:
as §2

Assay [4] deals with Echinochloa crus-galli. The assay can be described thus: Herbicidal activity against Echinochloa crus-galli (barnyard grass) assessed as growth inhibition at 150 g ai/ha applied as pre-emergence treatment 24 hr after weeds seeds sowing under green house conditions measured 15 days post compound treatment. It is filed as functional. Particulars: read-out: GI. The method, boiled down: as §2

The subject of assay [5] is Digitaria sanguinalis. The experiment in a line: Herbicidal activity against Digitaria sanguinalis (hairy crabgrass) assessed as growth inhibition at 150 g ai/ha applied as post-emergence treatment under green house conditions measured 15 days post compound treatment. As to conditions: 360 h, read-out: GI. The class given is functional. In short, it runs like this: as §1

The target of assay [6] is T1, Acetolactate synthase, chloroplastic (Arabidopsis thaliana, UniProt P17597).
T1 sequence (P17597 whole entry): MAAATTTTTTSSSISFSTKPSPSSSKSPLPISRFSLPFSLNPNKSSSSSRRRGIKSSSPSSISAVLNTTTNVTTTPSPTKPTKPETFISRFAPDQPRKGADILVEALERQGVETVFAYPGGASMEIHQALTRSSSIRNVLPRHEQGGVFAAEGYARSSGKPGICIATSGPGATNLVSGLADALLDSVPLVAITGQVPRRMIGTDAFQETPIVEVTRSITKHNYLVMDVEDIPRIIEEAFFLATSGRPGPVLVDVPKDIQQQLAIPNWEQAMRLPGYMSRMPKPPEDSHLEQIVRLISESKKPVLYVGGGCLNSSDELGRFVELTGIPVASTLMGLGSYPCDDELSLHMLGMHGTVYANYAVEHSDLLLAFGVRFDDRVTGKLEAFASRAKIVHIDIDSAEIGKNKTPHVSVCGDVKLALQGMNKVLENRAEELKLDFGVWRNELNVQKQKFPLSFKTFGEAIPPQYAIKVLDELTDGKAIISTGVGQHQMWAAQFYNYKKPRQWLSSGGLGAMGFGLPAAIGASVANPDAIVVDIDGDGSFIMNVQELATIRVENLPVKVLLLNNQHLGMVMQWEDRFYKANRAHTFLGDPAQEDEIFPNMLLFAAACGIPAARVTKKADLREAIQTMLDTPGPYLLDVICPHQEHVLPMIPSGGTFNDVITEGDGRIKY
The assay can be described thus: Inhibition of wild type Arabidopsis thaliana acetohydroxyacid synthase.

Assay [7] deals with Setaria viridis. The assay can be described thus: Herbicidal activity against Setaria viridis (green foxtail) assessed as growth inhibition at 150 g ai/ha applied as pre-emergence treatment 24 hr after weeds seeds sowing under green house conditions measured 15 days post compound treatment. The class given is functional. As to conditions: read-out: GI. In short, it runs like this: as §2

The subject of assay [8] is Digitaria sanguinalis. The assay can be described thus: Herbicidal activity against Digitaria sanguinalis (hairy crabgrass) assessed as growth inhibition at 150 g ai/ha applied as pre-emergence treatment 24 hr after weeds seeds sowing under green house conditions measured 15 days post compound treatment. The class given is functional. As to conditions: read-out: GI. The method, boiled down: as §2

Assay [9] deals with Amaranthus retroflexus. The assay can be described thus: Herbicidal activity against Amaranthus retroflexus assessed as growth inhibition at 150 g ai/ha applied as pre-emergence treatment 24 hr after weeds seeds sowing under green house conditions measured 15 days post compound treatment. It is filed as functional. Particulars: read-out: GI. In short, it runs like this:
as §2

The subject of assay [10] is Chenopodium album. The assay can be described thus: Herbicidal activity against Chenopodium album assessed as growth inhibition at 150 g ai/ha applied as post-emergence treatment under green house conditions measured 15 days post compound treatment. The class given is functional. As to conditions: 360 h, read-out: GI. The method, boiled down: (§3)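 Post-emergence spray on pot-grown dicot weeds at the two-leaf stage in a greenhouse. Clay soil: pH 6.5, 1.6% organic matter, 37.3% clay, CEC 12.1 cmol/kg. Formulation: 100 g/L DMF/TW-80 emulsified concentrate, water-diluted to 150 g ai/ha. Untreated and DMF solvent controls. Visual inhibition rating at 15 days: ++ >80%, + 50-80%, − <50%.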

For assay [11], the system named is Brassica juncea. The experiment in a line: Herbicidal activity against Brassica juncea assessed as growth inhibition at 150 g ai/ha applied as post-emergence treatment under green house conditions measured 15 days post compound treatment. The class given is functional. As to conditions: 360 h, read-out: GI. The method, boiled down: as §3
Assay [12] has as its system Setaria viridis. The assay can be described thus: Herbicidal activity against Setaria viridis (green foxtail) assessed as growth inhibition at 150 g ai/ha applied as post-emergence treatment under green house conditions measured 15 days post compound treatment. It is filed as functional. As to conditions: 360 h, read-out: GI. In short, it runs like this: as §1
For assay [13], the system named is Amaranthus retroflexus. The experiment in a line: Herbicidal activity against Amaranthus retroflexus assessed as growth inhibition at 150 g ai/ha applied as post-emergence treatment under green house conditions measured 15 days post compound treatment. As to conditions: 360 h, read-out: GI. It is filed as functional. The method, boiled down:
as §3

pKi: −log10 of the molar value.

Regarding `COc1cc(OC)nc(Oc2cccc3c(C)nn(Cc4ccc(Cl)cc4)c(=O)c23)n1`, the inhibition of growth at 150 g/ha in the assay on Echinochloa crus-galli [1], in the assay on Brassica juncea [2], with Chenopodium album [3], in the assay with Echinochloa crus-galli [4], in the assay with Digitaria sanguinalis [5] and with Setaria viridis [7] was below 50% throughout. For the same compound, the inhibition of growth at 150 g/ha with Digitaria sanguinalis [8], in the assay with Amaranthus retroflexus [9], in the assay with Chenopodium album [10], in the assay with Brassica juncea [11], in the assay with Setaria viridis [12] and with Amaranthus retroflexus [13] was below 50% each time. This compound also showed a pKi in [6] of 3.69.
Take `COc1cc(OC)nc(Oc2cccc3c(C)nn(Cc4ccccc4C)c(=O)c23)n1`: the inhibition of growth at 150 g/ha with Echinochloa crus-galli [1], with Brassica juncea [2], in the assay on Chenopodium album [3], in the assay with Echinochloa crus-galli [4], in the assay with Digitaria sanguinalis [5] and in the assay with Setaria viridis [7] was below 50% throughout. In addition, the inhibition of growth at 150 g/ha in the assay with Digitaria sanguinalis [8] was below 50%; in the assay on Amaranthus retroflexus [9], below 50%; with Chenopodium album [10], 50%; in the assay on Brassica juncea [11] it was 50%; in the assay on Setaria viridis [12], 50%; with Amaranthus retroflexus [13] it was above 80%. The pKi in assay [6] is 3.58.
Turning to `COc1cc(OC)nc(Oc2cccc3c(C)nn(Cc4ccccc4Br)c(=O)c23)n1`, the inhibition of growth at 150 g/ha with Echinochloa crus-galli [1], in the assay with Brassica juncea [2], with Chenopodium album [3], in the assay with Echinochloa crus-galli [4], in the assay on Digitaria sanguinalis [5] and with Setaria viridis [7] was below 50% each time. Besides, the inhibition of growth at 150 g/ha in the assay on Digitaria sanguinalis [8], in the assay with Amaranthus retroflexus [9], in the assay with Chenopodium album [10], with Brassica juncea [11], with Setaria viridis [12] and in the assay with Amaranthus retroflexus [13] was below 50% each time. In assay [6], this compound showed a pKi of 3.44.
Turning to `COc1cc(OC)nc(Oc2cccc3c(C)nn(Cc4ccc(Br)cc4F)c(=O)c23)n1`, the inhibition of growth at 150 g/ha with Echinochloa crus-galli [1], in the assay with Brassica juncea [2], with Chenopodium album [3], in the assay with Echinochloa crus-galli [4], in the assay with Digitaria sanguinalis [5] and in the assay with Setaria viridis [7] was below 50% each time. Further, the inhibition of growth at 150 g/ha in the assay on Digitaria sanguinalis [8], in the assay with Amaranthus retroflexus [9], in the assay on Chenopodium album [10], in the assay on Brassica juncea [11], in the assay with Setaria viridis [12] and with Amaranthus retroflexus [13] was below 50% throughout. Besides, in assay [6], the pKi is 3.38.
For `CCOC(=O)Cn1nc(C)c2cccc(Oc3nc(OC)cc(OC)n3)c2c1=O`, the inhibition of growth at 150 g/ha is above 80% in the assay with Echinochloa crus-galli [1]; below 50% in the assay with Brassica juncea [2]; below 50% in the assay with Chenopodium album [3]; below 50% in the assay on Echinochloa crus-galli [4]; 50% with Digitaria sanguinalis [5]; below 50% in the assay with Setaria viridis [7]. The inhibition of growth at 150 g/ha is below 50% in the assay with Digitaria sanguinalis [8]; below 50% in the assay with Amaranthus retroflexus [9]; 50% in the assay with Chenopodium album [10]; below 50% in the assay on Brassica juncea [11]; above 80% with Setaria viridis [12]; above 80% in the assay on Amaranthus retroflexus [13]. Also, in assay [6], the pKi was 3.25.
Turning to `COc1cc(OC)nc(Oc2cccc3c(C)nn(Cc4ccccc4)c(=O)c23)n1`, the inhibition of growth at 150 g/ha in the assay with Echinochloa crus-galli [1], in the assay with Brassica juncea [2], in the assay on Chenopodium album [3], in the assay on Echinochloa crus-galli [4], in the assay on Digitaria sanguinalis [5] and in the assay on Setaria viridis [7] was below 50% throughout. Further, the inhibition of growth at 150 g/ha in the assay with Digitaria sanguinalis [8], in the assay on Amaranthus retroflexus [9], in the assay with Chenopodium album [10], in the assay with Brassica juncea [11], in the assay with Setaria viridis [12] and with Amaranthus retroflexus [13] was below 50% each time. In assay [6], this compound gave a pKi of 3.09.
As for `COc1cc(OC)nc(Oc2cccc3c(C)nn(CC4OCCO4)c(=O)c23)n1`, the inhibition of growth at 150 g/ha in the assay on Echinochloa crus-galli [1] was 50%; with Brassica juncea [2], below 50%; in the assay on Chenopodium album [3], below 50%; in the assay with Echinochloa crus-galli [4], below 50%; in the assay with Digitaria sanguinalis [5] it was 50%; in the assay with Setaria viridis [7], below 50%. In addition, the inhibition of growth at 150 g/ha with Digitaria sanguinalis [8] was below 50%; with Amaranthus retroflexus [9], below 50%; in the assay on Chenopodium album [10] it was 50%; in the assay with Brassica juncea [11], 50%; in the assay on Setaria viridis [12] it was above 80%; in the assay on Amaranthus retroflexus [13], above 80%. The compound further had a pKi in [6] of 3.11.
On to `COc1cc(OC)nc(Oc2cccc3c(C)nn(Cc4cccc(Br)c4)c(=O)c23)n1`, for which the inhibition of growth at 150 g/ha in the assay with Echinochloa crus-galli [1] was 50%; in the assay on Brassica juncea [2], below 50%; in the assay with Chenopodium album [3], below 50%; with Echinochloa crus-galli [4], below 50%; in the assay on Digitaria sanguinalis [5], 50%; in the assay with Setaria viridis [7], below 50%. Moreover, the inhibition of growth at 150 g/ha in the assay on Digitaria sanguinalis [8] is below 50%; in the assay on Amaranthus retroflexus [9], below 50%; in the assay with Chenopodium album [10], below 50%; in the assay with Brassica juncea [11], 50%; in the assay on Setaria viridis [12], 50%; in the assay on Amaranthus retroflexus [13], above 80%. For the same compound, the pKi in [6] is 3.12.
Regarding `CCCCn1nc(C)c2cccc(Oc3nc(OC)cc(OC)n3)c2c1=O`, the inhibition of growth at 150 g/ha was 50% in the assay with Echinochloa crus-galli [1]; below 50% in the assay with Brassica juncea [2]; below 50% in the assay on Chenopodium album [3]; below 50% in the assay with Echinochloa crus-galli [4]; below 50% in the assay on Digitaria sanguinalis [5]; below 50% in the assay with Setaria viridis [7]. For the same compound, the inhibition of growth at 150 g/ha in the assay with Digitaria sanguinalis [8] was below 50%; with Amaranthus retroflexus [9], below 50%; in the assay on Chenopodium album [10], above 80%; in the assay with Brassica juncea [11] it was 50%; in the assay with Setaria viridis [12], 50%; in the assay with Amaranthus retroflexus [13], above 80%. Further, the pKi in [6] was 3.36.
`CO/N=C(/C)c1cccc(Oc2nc(OC)cc(OC)n2)c1C(=O)OC` [PYRIMINOBAC-METHYL]: the inhibition of growth at 150 g/ha with Echinochloa crus-galli [1] is above 80%; in the assay with Brassica juncea [2] it was below 50%; with Chenopodium album [3], below 50%; in the assay on Echinochloa crus-galli [4], below 50%; in the assay with Digitaria sanguinalis [5], above 80%; with Setaria viridis [7] it was below 50%. Also, the inhibition of growth at 150 g/ha with Digitaria sanguinalis [8] was below 50%; with Amaranthus retroflexus [9] it was below 50%; with Chenopodium album [10] it was above 80%; in the assay with Amaranthus retroflexus [13], above 80%. This compound also showed a pKi in [6] of 4.31.

The values above are taken from ChEMBL document CHEMBL3046448, “Design and syntheses of novel phthalazin-1(2H)-one derivatives as acetohydroxyacid synthase inhibitors” (J Agric Food Chem, 2006).
